Source: PubChem BioAssay
Sampled rows, rich in hits. Any-hit rate of the full collection: about 1.3%.
Efflux pump mplx = inhibitors of Candida antifungal efflux pumps expressed in yeast | S. cerevisiae Candida pump triplex, Nile Red efflux | inhibition, % at 10 µM | actives 0.44% (n = 330,000) | AID 485275;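 active means plate passing quality check with inhibition over a set limit, or well fluorescence over plate mean plus 4 SD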;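 further: Nile Red retained in pooled yeast measured as flow cytometry median fluorescence; 0% = buffer negative control and 100% = Enniatin B positive control; higher means more Nile Red kept so more efflux inhibition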
MT1-MMP act inh = MT1-MMP (human) activation inhibition; GFP/RFP ratio change, % at 20 µM; actives 0.061% (n = 360,000); P50281; AID 651647; HT1080 RFP-PRO-GFP cells, GFP/RFP ratio fluorescence, overnight; percent of plate control window, DMSO zero;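 active means GFP/RFP ratio change of at least 30% with cell ATP level not reduced by more than half and red fluorescence within 50% of control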
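Material – HT1080 RFP-PRO-GFP cells · Control set – DMSO wells and RFP-L50D-GFP cells · Incubation – overnight cell settling, then overnight compound exposure, 37 °C, 5% CO2 · Compound dosing – single-point 20 µM compound, 1% DMSO · Read-out – GFP/RFP fluorescence ratio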
HGIII-sPLA2 inh = Inhibits HGIII-sPLA2 liposome hydrolysis, primary screen; QFRET BODIPY PC-A2 liposome hydrolysis, fluorescence; inhibition, % at 12.2 µM; actives 0.56% (n = 370,000); AID 743126;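 active means inhibition above mean plus 3 SD of compounds lying within the high and low control bounds, cut at about 19% in these data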;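 further: 0% = median of test compound wells and 100% = no enzyme DMSO wells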
Target sequence (Q9NZ20 whole entry, looked up): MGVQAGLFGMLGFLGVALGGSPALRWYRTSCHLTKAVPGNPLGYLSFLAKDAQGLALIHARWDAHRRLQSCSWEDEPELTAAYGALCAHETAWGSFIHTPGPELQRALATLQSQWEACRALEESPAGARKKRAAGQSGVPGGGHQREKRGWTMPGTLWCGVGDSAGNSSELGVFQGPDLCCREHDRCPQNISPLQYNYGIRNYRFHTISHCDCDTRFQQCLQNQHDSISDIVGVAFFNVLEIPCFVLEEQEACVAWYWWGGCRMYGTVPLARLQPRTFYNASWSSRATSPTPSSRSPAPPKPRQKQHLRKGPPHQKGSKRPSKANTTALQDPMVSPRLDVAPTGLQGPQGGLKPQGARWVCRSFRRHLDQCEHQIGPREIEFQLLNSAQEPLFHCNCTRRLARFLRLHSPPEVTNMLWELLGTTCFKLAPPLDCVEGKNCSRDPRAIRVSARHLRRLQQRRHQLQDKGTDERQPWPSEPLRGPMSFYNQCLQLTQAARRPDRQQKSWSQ
H9c2 TAG inh = inhibitors of triacylglycerol accumulation; H9c2 cells, Nile Red lipid (TAG) fluorescence; cells loaded with 200 µM oleic acid; inhibition, % at 12.5 µM; actives 0.66% (n = 230,000); AID 651582;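 active means pattern-corrected inhibition of lipid staining of at least 50% with the nuclear-stain viability signal not falling by more than 50%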;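 further: 0% = DMSO wells and 100% = triacsin C control wells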
H9c2 TAG conf = confirmation of triacylglycerol accumulation inhibitors; shares compounds with H9c2 TAG inh; H9c2 lipid accumulation, Nile Red fluorescence; cells loaded with 200 µM oleic acid; inhibition, % at 12.5 µM; actives 71% (n = 990); AID 651629;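 active means mean inhibition across replicates of 40% or more; inactive means mean inhibition below 40%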;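 further: plate controls were DMSO only wells for no effect and Triacsin C treated wells for full effect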
The depositor's hits bear a star; / = not tested or not shown; ! = not active in a repeat.

SMILES	Efflux pump mplx	MT1-MMP act inh	HGIII-sPLA2 inh	H9c2 TAG inh	H9c2 TAG conf
CCCC(=O)N1CCCC(c2cc(C(=O)NCc3ccc(F)cc3)no2)C1 (configuration not stated)	/	1	1	-7	/
CCCCNC(=O)Oc1c(Br)cc2sc(=O)oc2c1Br	0	/	/	/	/
O=C(C[n+]1cc(-c2ccc(Cl)cc2)n2c1CCC2)N1c2ccccc2Sc2ccccc21	0	-11	-33	/	/
COc1ccc(-c2nc3ccc(Cl)cn3c2NC2CCCCC2)cc1SC1CCCCC1	0	-12	8	63*	70*
N#C/C(=C\Nc1ccc2cn[nH]c2c1)c1nc(-c2ccc(Cl)cc2)cs1	0	-85	-1	78*	83*
CC(O)c1nc2ccccc2n1C/C=C/c1ccccc1 (configuration not stated)	0	1	-4	-17	/
COCCn1cnc2c(c1=O)c1nc3ccccc3nc1n2/N=C/c1ccc(OC)c(OC)c1	1	11	-2	68*	88*
COc1ccc(C(=O)Nc2ccc(C(=O)Nc3cccc(C)c3)cc2)cc1	0	0	4	56*	38
COc1cccc(C(=O)NCCCNC(=O)c2cccc(OC)c2)c1	0	2	17	/	/
C=CCN1C(=O)/C(=C2/Sc3ccccc3N2C)SC1=Nc1ccccc1C	0	9	8	61*	39
COC(=O)C1=C(C)N(Cc2ccccc2)C(=NCc2ccc(OC)cc2)N[C@H]1c1ccccc1	0	-4	5	56*	17
COc1ccc(CC(N)c2csc(NC(=O)Nc3ccccc3C(C)(C)C)n2)cc1 (configuration not stated)	/	-7	8	40	/
Cc1ccc(N(C)C)cc1	/	/	13	/	/
CCCS(=O)(=O)N1CCCC(C(=O)N2CCCCC2)C1 (configuration not stated)	0	1	-1	/	/
CCOC(=O)C1CCCN1C(=O)c1ccc(OC)c(Br)c1 (configuration not stated)	0	6	-4	-13	/
COc1ccc(C2=Nc3ccccc3N(C(=O)c3ccncc3)C2C(=O)NC(C)C)cc1 (configuration not stated)	/	-4	-3	/	/
COc1cccc(N=Nc2ccc3ccccc3c2O)c1	0	43	8	/	/
O=C(O)CNS(=O)(=O)c1ccc(F)cc1	0	-2	-2	/	/
CSc1nc(N(C)NC(=O)c2ccccc2)c2ccccc2n1	0	6	-1	57*	62*
CCOC(=O)/C(=N\Nc1ccc(Cl)cc1)c1csc(Nc2ccccc2)n1	0	4	5	75*	69*
Cc1c(CCOC(=O)C23CC4CC(CC(C4)C2)C3)sc[n+]1Cc1ccccc1	0	3	0	/	/
CC(=O)c1ccc(OC(C)C)c(CSC(=N)N)c1	0	-5	8	/	/
CC(=O)O[C@H]1C[C@@]2(C)[C@@H](C[C@@H](O)[C@H]3[C@@]4(C)CC[C@@H](O)[C@@H](C)[C@@H]4CC[C@@]32C)/C1=C(\CCC=C(C)C)C(=O)O	0	-1	1	61*!	56*
C=CCNc1nc(Nc2ccc(OC)c(OC)c2)c2sc(-c3ccccc3)cc2n1	/	8	-6	70*	82*
CC(C)=C1C2CCC1C1C(=O)N(c3nc(-c4ccc(F)cc4)c(C)s3)C(=O)C21 (configuration not stated)	0	-3	3	-17	/
SMILES	Efflux pump mplx	MT1-MMP act inh	HGIII-sPLA2 inh	H9c2 TAG inh	H9c2 TAG conf
O=S(=O)(NC1=NCCCCC1)c1ccc(Cl)cc1	0	3	3	4	/
CCCCC(=NCCc1c(C)[nH]c2ccc(OC)cc12)C1=C(O)CC(c2ccccc2)CC1=O (configuration not stated)	0	-11	-3	61*	66*
CC(C)NS(=O)(=O)c1ccc(CCC(=O)Nc2cc(Cl)ccc2Oc2ccccc2)cc1	0	-10	/	52*	34
Cc1ccc(C2C(C=Nc3c(C)n(C)n(-c4ccccc4)c3=O)=C(c3ccccc3)Oc3ccccc32)cc1 (configuration not stated)	0	-8	-1	69*	57*
Cc1ccc(NC(=O)c2nc[nH]c2C(=O)NCCCCNC(=O)c2[nH]cnc2C(=O)Nc2ccc(C)cc2)cc1	0	-6	8	66*	86*
O=C1C(c2ccccc2)C2C=CC(C2)N1O (configuration not stated)	/	-1	8	1	/
